Experimental data gathered from unrelated publications.
Target: Angiopoietin-1 receptor (TEK, Homo sapiens, UniProt Q02763)

| Compound | assay | setting | quantity | result |
| --- | --- | --- | --- | --- |
| C#Cc1cnc(Nc2ccnc(CO)c2)nc1Nc1ccccc1S(C)(=O)=NC#N (centres unmarked) | cell-free assay | 1 µM | remaining signal | 46% |
| N#Cc1ccc(NC(=O)Nc2ccccc2)cc1 | cell-free assay, competition with immobilised ligand | 25 µM | remaining binding | 98% |
| COc1ccc2[nH]c3c4[nH]c5ccc(OC)cc5c4c4c(c3c2c1)C(=O)NC4=O | binding, competition with immobilised ligand | 1 µM | remaining binding | 100% |
| C=CC(=O)N1CCC([C@@H]2CCNc3c(C(N)=O)c(-c4ccc(Oc5ccccc5)cc4)nn32)CC1 | cell-free assay | 1 µM | inhibition | 0% |
| CCCCC(=O)Nc1ccc(-c2ccc3ncn(CCC)c(=O)c3c2)cn1 | binding, competition with immobilised ligand | 0.5 µM | remaining binding | 94% |
| CC#CC(=O)N1CCC[C@H]1c1nc(-c2ccc(C(=O)Nc3ccccn3)cc2)c2c(N)nccn12 | enzyme activity, inhibitor | 1 µM | inhibition | 0% |
| COc1ccc2oc(-c3ccc4nc(N)oc4c3)c/c(=N\c3ccccc3NC(=O)CCN)c2c1 | cell-free assay | 1 µM | remaining signal | 87% |
| C[C@H]1CC[C@H](n2c3cnccc3c3cnc(Nc4ccc5c(n4)CCN(C(=O)CO)C5)nc32)CC1 | cell-free assay, competition with immobilised ligand | 1 µM | remaining binding | 92% |
